In ChEMBL document CHEMBL4024777, “Discovery of LY3104607: A Potent and Selective G Protein-Coupled Receptor 40 (GPR40) Agonist with Optimized Pharmacokinetic Properties to Support Once Daily Oral Treatment in Patients with Type 2 Diabetes Mellitus” (J Med Chem, 2018):
Calls of active or inactive are those of the source. No cut-off for these calls is given here.

Legend:
[1] = target: T1, Free fatty acid receptor 1 (Homo sapiens, UniProt O14842); test: Agonist activity at human PK-tagged GPR40 expressed in HEK293 cells assessed as EA-tagged beta-arrestin recruitment after 90 mins in presence of 1 % heat inactivated FBS by beta-galactosidase reporter gene assay relative to untreated control; assay type: cell-based
[2] = target: T2, Peroxisome proliferator-activated receptor alpha (Homo sapiens) (UniProt Q07869); test: Agonist activity at GAL4-fused human PPARalpha expressed in African green monkey CV1 cells up to 30 uM after 24 hrs by luciferase reporter gene assay; assay type: cell-based
T2 sequence (whole entry): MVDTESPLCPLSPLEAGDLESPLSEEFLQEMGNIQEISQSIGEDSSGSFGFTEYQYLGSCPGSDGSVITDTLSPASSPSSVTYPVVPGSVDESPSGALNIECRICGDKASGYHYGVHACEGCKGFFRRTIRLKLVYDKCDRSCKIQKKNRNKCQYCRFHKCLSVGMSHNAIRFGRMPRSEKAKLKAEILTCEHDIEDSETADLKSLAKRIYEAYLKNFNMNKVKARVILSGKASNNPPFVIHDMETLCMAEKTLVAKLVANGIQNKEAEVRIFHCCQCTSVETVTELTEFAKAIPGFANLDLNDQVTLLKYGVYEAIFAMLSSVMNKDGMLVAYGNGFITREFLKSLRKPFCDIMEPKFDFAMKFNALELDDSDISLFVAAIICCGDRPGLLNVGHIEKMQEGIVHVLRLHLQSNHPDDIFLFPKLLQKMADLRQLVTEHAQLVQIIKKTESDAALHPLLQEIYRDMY
Outline: (§1)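 PPAR alpha, delta and gamma binding and functional activity were each tested at concentrations up to 30 µM.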

[3] = target: T1, Free fatty acid receptor 1; test: Agonist activity at human GPR40 receptor expressed in HEK293 cells assessed as increase in intracellular calcium flux after 2.5 hrs measured over 3 mins by calcium 4 dye-based FLIPR assay; assay type: functional, cell-based
Outline: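 Calcium flux was read by FLIPR in cells carrying recombinant human GPR40. Percent stimulation is relative to the response to 100 µM linoleic acid. EC50 is reported with SEM and n.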

[4] = target: T3, Peroxisome proliferator-activated receptor gamma (Homo sapiens) (UniProt P37231); test: Agonist activity at […] human PPARgamma expressed in African green monkey CV1 cells up to 30 uM after 24 hrs by luciferase reporter gene assay; assay type: cell-based; outline: as §1
T3 sequence (whole entry): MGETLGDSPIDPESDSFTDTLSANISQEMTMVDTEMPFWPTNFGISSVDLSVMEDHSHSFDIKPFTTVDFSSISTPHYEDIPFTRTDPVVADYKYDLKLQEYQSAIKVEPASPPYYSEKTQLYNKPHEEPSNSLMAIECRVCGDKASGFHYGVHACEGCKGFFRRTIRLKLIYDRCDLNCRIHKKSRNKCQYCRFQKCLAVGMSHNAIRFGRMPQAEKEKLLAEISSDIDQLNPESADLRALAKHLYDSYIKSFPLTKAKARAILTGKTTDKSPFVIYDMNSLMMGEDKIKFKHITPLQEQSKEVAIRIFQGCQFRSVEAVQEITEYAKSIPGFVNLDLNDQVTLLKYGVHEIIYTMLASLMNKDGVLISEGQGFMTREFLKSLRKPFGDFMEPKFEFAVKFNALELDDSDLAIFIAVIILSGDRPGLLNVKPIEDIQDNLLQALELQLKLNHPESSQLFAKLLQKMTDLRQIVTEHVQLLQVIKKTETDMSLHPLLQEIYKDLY

[5] = target: T3, Peroxisome proliferator-activated receptor gamma (Homo sapiens); test: Displacement of [3H]-agonist from human PPARgamma expressed in baculovirus infecetd Sf9 cells system up to 30 uM after 10 hrs in presence of DR2 by scintillation proximity assay; outline: as §1
[6] = target: T4, Peroxisome proliferator-activated receptor delta (Homo sapiens) (UniProt Q03181); test: Displacement of [3H]-agonist from human PPARdelta expressed in baculovirus infecetd Sf9 cells system up to 30 uM after 10 hrs in presence of DR2 by scintillation proximity assay; outline: as §1
T4 sequence (whole entry): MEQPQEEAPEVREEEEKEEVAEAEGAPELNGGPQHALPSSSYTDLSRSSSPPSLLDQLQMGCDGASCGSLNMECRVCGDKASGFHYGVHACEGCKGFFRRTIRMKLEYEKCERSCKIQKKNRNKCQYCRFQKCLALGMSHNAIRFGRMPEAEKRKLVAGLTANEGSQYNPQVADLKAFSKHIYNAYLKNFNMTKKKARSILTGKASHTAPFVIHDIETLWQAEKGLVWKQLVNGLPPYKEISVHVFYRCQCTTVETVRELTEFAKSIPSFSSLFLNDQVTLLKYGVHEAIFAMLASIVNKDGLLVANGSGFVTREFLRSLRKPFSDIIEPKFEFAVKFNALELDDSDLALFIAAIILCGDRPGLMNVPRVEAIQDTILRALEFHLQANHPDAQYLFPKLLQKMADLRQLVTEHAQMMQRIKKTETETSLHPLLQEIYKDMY

[7] = target: T1, Free fatty acid receptor 1; test: Agonist activity at human GPR40 receptor expressed in HEK293 cells assessed as increase in intracellular calcium flux after 2.5 hrs measured over 3 mins in presence of 0.1% serum albumin by calcium 4 dye-based FLIPR assay; assay type: functional, cell-based
[8] = target: T1, Free fatty acid receptor 1; test: Agonist activity at human GPR40 receptor expressed in HEK293 cells assessed as increase in intracellular calcium flux after 2.5 hrs measured over 3 mins by calcium 4 dye-based FLIPR assay relative to linoleic acid; assay type: functional, cell-based; parameters: Activity: concentration or dose not given beside the values
Outline: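 Human GPR40 calcium flux was read on FLIPR. Percent stimulation is expressed against the response to 100 uM linoleic acid.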

[9] = target: T1, Free fatty acid receptor 1; test: Agonist activity at human PK-tagged GPR40 expressed in HEK293 cells assessed as EA-tagged beta-arrestin recruitment after 90 mins in presence of 1 % heat inactivated FBS by beta-galactosidase reporter gene assay; assay type: cell-based
[10] = target: Free fatty acid receptor 1 (Rattus norvegicus) (UniProt Q8K3T4); test: Agonist activity at rat PK-tagged GPR40 expressed in human U2OS cells assessed as EA-tagged beta-arrestin recruitment after 90 mins in presence of 1 % heat inactivated FBS by beta-galactosidase reporter gene assay relative to untreated control; assay type: cell-based
3T3-L1 = test: Induction of adipogenesis in mouse 3T3L1 cells; assay type: functional, cell-based
Outline: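 Adipogenesis was assessed in 3T3-L1 cells.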

[11] = target: T2, Peroxisome proliferator-activated receptor alpha (Homo sapiens); test: Displacement of [3H]-agonist from human PPARalpha expressed in baculovirus infecetd Sf9 cells system up to 30 uM after 10 hrs in presence of DR2 by scintillation proximity assay; outline: as §1
[12] = Protein binding in plasma (unknown origin) by equilibrium dialysis assay; assay type: ADME, cell-free; conditions: read-out: PPB
[13] = target: T4, Peroxisome proliferator-activated receptor delta (Homo sapiens); test: Agonist activity at GAL4-fused human PPARdelta expressed in African green monkey CV1 cells up to 30 uM after 24 hrs by luciferase reporter gene assay; assay type: cell-based; outline: as §1
[14] = target: T1, Free fatty acid receptor 1; test: Competitive displacement of [3H]-TAK-875 from full length human recombinant GPR40 expressed in HEK293 cell membranes after 2 hrs by scintillation counting
Outline: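 Binding was measured as competitive inhibition of [3H]-TAK875 (fasiglifam) binding to membranes from cells overexpressing recombinant human GPR40. Ki is reported with SEM and n.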

[15] = target: Free fatty acid receptor 1 (Rattus norvegicus, UniProt Q8K3T4); test: Agonist activity at rat PK-tagged GPR40 expressed in human U2OS cells assessed as EA-tagged beta-arrestin recruitment after 90 mins in presence of 1 % heat inactivated FBS by beta-galactosidase reporter gene assay; assay type: cell-based
Outline: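 β-Arrestin recruitment used rat GPR40 in the presence of 1% FBS. EC50 and % maximal stimulation are reported with SEM and n.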

Free fatty acid receptor 1 (Rattus norvegicus, UniProt Q8K3T4), sequence (Q8K3T4 whole entry): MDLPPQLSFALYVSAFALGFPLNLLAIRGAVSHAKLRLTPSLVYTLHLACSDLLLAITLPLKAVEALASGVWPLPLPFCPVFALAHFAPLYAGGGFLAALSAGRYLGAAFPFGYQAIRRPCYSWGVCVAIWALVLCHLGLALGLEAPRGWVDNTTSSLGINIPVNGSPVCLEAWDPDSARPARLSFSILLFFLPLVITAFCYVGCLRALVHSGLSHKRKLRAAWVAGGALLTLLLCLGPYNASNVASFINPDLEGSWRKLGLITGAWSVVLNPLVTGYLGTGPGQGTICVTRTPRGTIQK
Free fatty acid receptor 1 (Rattus norvegicus), sequence (Q8K3T4 whole entry): as above
T1 sequence (O14842 whole entry, the tested form may be a part): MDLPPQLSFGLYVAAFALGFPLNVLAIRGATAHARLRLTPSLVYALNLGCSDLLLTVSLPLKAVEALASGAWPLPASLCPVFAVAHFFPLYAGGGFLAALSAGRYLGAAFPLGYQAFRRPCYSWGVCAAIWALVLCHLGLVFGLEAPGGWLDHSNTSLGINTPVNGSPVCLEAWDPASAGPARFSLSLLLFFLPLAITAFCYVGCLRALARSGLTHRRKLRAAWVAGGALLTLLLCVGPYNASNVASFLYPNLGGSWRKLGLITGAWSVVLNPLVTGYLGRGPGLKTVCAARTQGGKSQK

Row | Compound | %max [1] [%] | Activity [2] | EC50 [3] [nM] | Activity [4] | Activity [5] | Activity [6] | Activity [7] | Activity [8] [%] | EC50 [9] [nM] | %max [10] [%] | Activity (3T3-L1) | Activity [11] | fraction unbound [12] | Activity [13] | Ki [14] [nM] | EC50 [15] [nM]
1 | CC#C[C@@H](CC(=O)O)c1ccc(OCc2ccc3nc(-c4ccc(C(C)C)cc4)nn3c2)cc1 | 154 | inactive | 2 | inactive | inactive | inactive | Active | 65 | 67 | 123 | inactive | inactive | < 0.01 | inactive | 32 | 30
2 | CC#C[C@@H](CC(=O)O)c1ccc(OCc2ccc3nc(-c4c(C)cc(OCCCS(C)(=O)=O)cc4C)nn3c2)cc1 | 114 | inactive | 117 | inactive | inactive | inactive | Active | 71 | 1490 | 140 | inactive | inactive | < 0.01 | inactive | 63 | 95
3 | CC#C[C@@H](CC(=O)O)c1ccc(OCc2ccc3nc(-c4ccc(OCCOC)cc4)nn3c2)cc1 | 121 | inactive | 16 | inactive | inactive | inactive | Active | 74 | 681 | 133 | inactive | inactive | < 0.01 | inactive | 102 | 562
4 | CC#C[C@@H](CC(=O)O)c1ccc(OCc2ccc3nc(-c4ccc(OCCC(C)(C)O)cc4)nn3c2)cc1 | 132 | inactive | 72 | inactive | inactive | inactive | Active | 89 | 301 | 121 | inactive | inactive | < 0.01 | inactive | 37 | 68
5 | CC#C[C@@H](CC(=O)O)c1ccc(OCc2ccc3nc(-c4ccc(C#N)cc4)nn3c2)cc1 | 124 | inactive | 9 | inactive | inactive | inactive | Active | 65 | 443 | 125 | inactive | inactive | < 0.01 | inactive | 35 | 216
6 | CC#C[C@@H](CC(=O)O)c1ccc(OCc2ccc3nc(-c4ccc(OC(F)F)cc4)nn3c2)cc1 | 127 | inactive | 1 | inactive | inactive | inactive | Active | 64 | 166 | 142 | inactive | inactive | < 0.01 | inactive | 60 | 98
